According to ChEMBL document CHEMBL4680154, “The optimization of xanthine derivatives leading to HBK001 hydrochloride as a potent dual ligand targeting DPP-IV and GPR119” (Eur J Med Chem, 2020):
pIC50: −log10 of the molar value.

Tests used:
[1] = target: Voltage-gated inwardly rectifying potassium channel KCNH2 (Homo sapiens, UniProt Q12809); assay: Inhibition of human ERG expressed in CHO cells by manual patch clamp assay; assay type: cell-based
Procedure, shortened: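 CHO cells stably expressing hERG, cultured at least 24 h, then recorded by whole-cell voltage-clamp patch clamp.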

[2] = Plasma protein binding in human at 5 uM after 5 hrs by LC-MS/MS based equilibrium dialysis method; assay type: ADME, cell-free; conditions: read-out: PPB (converted)
Procedure, shortened: (§1)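 Equilibrium dialysis: compound spiked at 5 μM (1% DMSO) into pre-warmed 37 °C plasma, dialysed against phosphate buffer (1% DMSO) for 5 h at 37 °C with shaking at 100 rpm. Both compartments analysed by LC-MS/MS.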

[3] = Genotoxicity in Salmonella typhimurium TA98 incubated for 48 to 72 hrs by mini-Ames test; assay type: toxicity; conditions: salmonella enterica subsp. enterica serovar typhimurium; time 48-72 hrs
Procedure, shortened: (§2)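 Mini-Ames test with Salmonella typhimurium TA98 and TA100, with 10% S9 mix or PBS, in top agar poured onto minimal agar in 6-well plates. Up to 1000 μg/well; DMSO solvent control. Incubated 37 °C for 48–72 h; revertants counted manually. Called positive at a dose-related increase of at least 2-fold over the solvent control.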

[4] = Mean residence time (0 to infinity) in Sprague-Dawley rat at 3 mg/kg, iv measured up to 24 hrs; assay type: ADME, organism-based; conditions: in vivo
Procedure, shortened: (§3)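 Male SD rats (180–200 g), three per route, dosed as free base content. Oral formulation in 0.5% carboxymethyl cellulose; intravenous formulation in normal saline. Sampling at 5, 15, 30 min and 1, 1.5, 2, 4, 6, 8, 12, 24 h; plasma kept at -80 °C. Non-compartmental parameters; F = (AUCpo×dose iv)/(AUCiv×dose po).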

[5] = Plasma protein binding in mouse at 5 uM after 5 hrs by LC-MS/MS based equilibrium dialysis method; assay type: ADME, cell-free; conditions: read-out: PPB (converted); procedure, shortened: as §1
[6] = Apparent permeability in human Caco-2 cells at 50 uM after 1 hr by UPLC analysis; assay type: ADME, cell-based
Procedure, shortened: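 Caco-2 cells grown 21 days on Transwell inserts (0.4 µm pores) into monolayers with TEER above 500 Ω×cm² before and after transport. Compound at 50 µM added apically, 1 h at 37 °C. Transported compound quantified by UPLC; Papp = (dQ/dt)/(C0×A).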

[7] = Oral bioavailability in Sprague-Dawley rat at 30 mg/kg; assay type: ADME, organism-based; conditions: in vivo; procedure, shortened: as §3
[8] = Plasma protein binding in dog at 5 uM after 5 hrs by LC-MS/MS based equilibrium dialysis method; assay type: ADME, cell-free, Canis lupus familiaris; conditions: read-out: PPB (converted); procedure, shortened: as §1
[9] = system: Vero; assay: Cytotoxicity against African green monkey Vero cells incubated for 48 hrs by MTT assay; conditions: Chlorocebus sabaeus
[10] = Genotoxicity in Salmonella typhimurium TA100 incubated for 48 to 72 hrs by mini-Ames test; assay type: toxicity; conditions: salmonella enterica subsp. enterica serovar typhimurium; time 48-72 hrs; procedure, shortened: as §2
[11] = Mean residence time (0 to infinity) in Sprague-Dawley rat at 30 mg/kg, po measured up to 24 hrs; assay type: ADME, organism-based; conditions: in vivo; procedure, shortened: as §3
[12] = Cmax in Sprague-Dawley rat plasma at 30 mg/kg, po measured up to 24 hrs; assay type: ADME, organism-based; parameters: route oral, dose 30 mg/kg, time <=24; procedure, shortened: as §3
[13] = AUC(0 to t) in Sprague-Dawley rat plasma at 30 mg/kg, po measured up to 24 hrs; assay type: ADME, organism-based; parameters: route oral, dose 30 mg/kg, time <=24; procedure, shortened: as §3
[14] = Tmax in Sprague-Dawley rat plasma at 30 mg/kg, po measured up to 24 hrs; assay type: ADME, organism-based; procedure, shortened: as §3
[15] = Plasma protein binding in rat at 5 uM after 5 hrs by LC-MS/MS based equilibrium dialysis method; assay type: ADME, cell-free; conditions: read-out: PPB (converted); procedure, shortened: as §1
[16] = AUC(0 to infinity) in Sprague-Dawley rat plasma at 30 mg/kg, po measured up to 24 hrs; assay type: ADME, organism-based; parameters: route oral, dose 30 mg/kg, time <=24; procedure, shortened: as §3
[17] = AUC(0 to infinity) in Sprague-Dawley rat plasma at 3 mg/kg, iv measured up to 24 hrs; assay type: ADME, organism-based; parameters: route intravenous, dose 3 mg/kg, time <=24; procedure, shortened: as §3
[18] = Plasma protein binding in monkey at 5 uM after 5 hrs by LC-MS/MS based equilibrium dialysis method; assay type: ADME, cell-free, Macaca mulatta; conditions: rhesus monkey, read-out: PPB (converted); procedure, shortened: as §1
[19] = Elimination half-life in Sprague-Dawley rat plasma at 30 mg/kg, po measured up to 24 hrs; assay type: ADME, organism-based; conditions: read-out: beta t1/2 (converted); procedure, shortened: as §3
[20] = Elimination half-life in Sprague-Dawley rat plasma at 3 mg/kg, iv measured up to 24 hrs; assay type: ADME, organism-based; conditions: read-out: beta t1/2 (converted); procedure, shortened: as §3
[21] = Metabolic stability in mouse liver microsomes assessed as parent compound remaining at 10 micromol/L measured after 30 mins in presence of NADPH generating system by LC-MS/MS analysis; assay type: ADME, Microsome; conditions: dose 10 µmol/L, read-out: Stabilty
Procedure, shortened: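 Mouse liver microsomes (0.5 mg/mL protein), compound at 10 μmol/L, in Tris-HCl with an NADPH-generating system that starts the reaction. Incubated in duplicate at 37 °C for 30 min; stopped with ice-cold acetonitrile containing internal standard. Supernatant analysed by LC-MS/MS; remaining amount normalised to time zero. Inactivated microsomes served as negative control.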

[22] = Acute toxicity in po dosed ICR mouse assessed as animal survival administered as single dose and observed for 7 days; assay type: organism-based; conditions: in vivo, time 7 day
Procedure, shortened: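 Female ICR mice (18 to 21 g), ten animals, given one oral dose of 1.5 g/kg. The number surviving was recorded after 7 days of observation.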

[23] = Cmax in Sprague-Dawley rat plasma at 3 mg/kg, iv measured up to 24 hrs; assay type: ADME, organism-based; parameters: route intravenous, dose 3 mg/kg, time <=24; procedure, shortened: as §3
[24] = AUC(0 to t) in Sprague-Dawley rat plasma at 3 mg/kg, iv measured up to 24 hrs; assay type: ADME, organism-based; parameters: route intravenous, dose 3 mg/kg, time <=24; procedure, shortened: as §3

Chain of Voltage-gated inwardly rectifying potassium channel KCNH2 (Q12809 whole entry): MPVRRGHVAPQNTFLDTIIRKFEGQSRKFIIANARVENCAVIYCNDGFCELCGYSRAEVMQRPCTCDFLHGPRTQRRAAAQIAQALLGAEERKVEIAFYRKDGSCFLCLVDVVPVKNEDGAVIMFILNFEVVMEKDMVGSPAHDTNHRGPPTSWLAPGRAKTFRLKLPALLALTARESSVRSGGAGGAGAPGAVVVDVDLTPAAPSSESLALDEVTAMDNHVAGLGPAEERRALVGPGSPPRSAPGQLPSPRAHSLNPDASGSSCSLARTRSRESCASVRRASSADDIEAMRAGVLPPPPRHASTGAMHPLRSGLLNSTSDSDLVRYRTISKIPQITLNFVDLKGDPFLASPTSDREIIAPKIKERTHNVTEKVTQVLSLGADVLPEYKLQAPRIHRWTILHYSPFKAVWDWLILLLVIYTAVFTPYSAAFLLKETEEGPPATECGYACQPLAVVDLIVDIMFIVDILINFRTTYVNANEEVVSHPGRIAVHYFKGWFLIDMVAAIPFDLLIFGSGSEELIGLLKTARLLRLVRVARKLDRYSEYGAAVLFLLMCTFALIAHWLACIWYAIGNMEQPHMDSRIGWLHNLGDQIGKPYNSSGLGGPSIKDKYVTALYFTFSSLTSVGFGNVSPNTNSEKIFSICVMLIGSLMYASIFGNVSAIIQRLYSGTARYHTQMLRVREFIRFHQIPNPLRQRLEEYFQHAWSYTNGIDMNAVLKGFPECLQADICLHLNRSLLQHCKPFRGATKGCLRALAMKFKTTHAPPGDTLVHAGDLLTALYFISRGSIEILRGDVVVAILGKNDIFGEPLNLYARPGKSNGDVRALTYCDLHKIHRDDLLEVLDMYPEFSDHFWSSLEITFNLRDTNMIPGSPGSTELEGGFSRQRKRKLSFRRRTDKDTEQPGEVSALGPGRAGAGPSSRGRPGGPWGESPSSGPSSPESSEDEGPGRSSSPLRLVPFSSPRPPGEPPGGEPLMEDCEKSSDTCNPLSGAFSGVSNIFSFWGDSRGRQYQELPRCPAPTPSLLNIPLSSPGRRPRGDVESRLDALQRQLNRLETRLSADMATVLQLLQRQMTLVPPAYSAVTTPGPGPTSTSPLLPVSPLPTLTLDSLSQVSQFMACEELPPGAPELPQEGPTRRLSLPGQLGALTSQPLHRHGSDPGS

Compound: CC#CCn1c(N2CCC[C@@H](N)C2)nc2c1c(=O)n(CCCN1CCN(c3nc(-c4ccccc4)no3)CC1)c(=O)n2C.Cl
- pIC50 [1]: 5.31
- fraction unbound at 5 h, 5 µM [2]: 0.028
- Activity [3]: Non-Toxic
- MRT inf [4]: 0.73 h
- fraction unbound at 5 h, 5 µM [5]: 0.015
- Papp at 1 h, 50 µM [6]: 19.1 ×10⁻⁶ cm/s
- bioavailability [7]: 42.4%
- fraction unbound at 5 h, 5 µM [8]: 0.037
- IC50 [9]: > 64 µg/mL
- Activity [10]: Non-Toxic
- MRT inf [11]: 2.22 h
- Cmax [12]: 226 ng/mL
- AUC(0-t) at 24 h [13]: 623 ng·h/mL
- Tmax [14]: 1.33 h
- fraction unbound at 5 h, 5 µM [15]: 0.039
- AUC(0-inf) [16]: 656 ng·h/mL
- AUC(0-inf) [17]: 167 ng·h/mL
- fraction unbound at 5 h, 5 µM [18]: 0.04
- half-life [19]: 1.08 h
- half-life [20]: 0.63 h
- remaining at 0.5 h, 10 µM [21]: 49.3%
- LD50 at 168 h [22]: > 1500 mg/kg
- Cmax [23]: 416 ng/mL
- AUC(0-t) at 24 h [24]: 147 ng·h/mL
